Measured values published in ChEMBL document CHEMBL3808367, “Novel HIV-1 Non-nucleoside Reverse Transcriptase Inhibitor Agents: Optimization of Diarylanilines with High Potency against Wild-Type and Rilpivirine-Resistant E138K Mutant Virus” (J Med Chem, 2016).
In brackets after ≈: the same amount, converted by molar mass.

Assays:
Liver microsome = test: Half life in human liver microsomes at 1 uM by LC-MS analysis; type: ADME
In short: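 Compound at 1 µM final with 0.1 mg/mL human liver microsomes, 5 mM MgCl2, 1.0 mM NADPH in 0.1 M potassium phosphate pH 7.4 at 37 °C. Quenched with ice-cold acetonitrile at 0, 5, 15, 30 and 45 min, in duplicate. Parent measured by LC-MS/MS (MRM, ESI).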

[1] = tested on: Human immunodeficiency virus 1; test: Antiviral activity against rilpivirine resistant HIV1 harboring reverse transcriptase E138K mutant assessed as inhibition of viral infection in human TZM-bl cells measured after 1 day by luciferase reporter gene assay; type: functional, organism-based; conditions: Human immunodeficiency virus 1, TZM-bl, 24 h
[2] = n-octanol-water partition coefficient, logP of compound at pH 7.4 stirred for 24 hrs followed by overnight incubation by HPLC analysis; type: physicochemical
[3] = tested on: Human immunodeficiency virus 1; test: Antiviral activity against HIV1 NL4-3 assessed as inhibition of viral infection in human TZM-bl cells measured after 1 day by luciferase reporter gene assay; type: functional, organism-based; conditions: Human immunodeficiency virus 1, NL4-3, TZM-bl, 24 h
[4] = tested on: Human immunodeficiency virus 1; test: Resistance index, ratio of EC50 for rilpivirine resistant HIV1 harboring reverse transcriptase E138K mutant infected in human TZM-bl cells to EC50 for HIV1 NL4-3 infected in human TZM-bl cells; type: functional
[5] = Cytotoxicity against human TZM-bl cells assessed as reduction in cell viability after 1 day by CytoTox-Glo assay; type: cell-based; conditions: for CC50 at 24 h: TZM-bl cells; for CC50: tzm, 24 h
In short: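 TZM-bl cells exposed to graded compound concentrations for 1 day, run in parallel with the antiviral assay. Viability read by CytoTox-Glo following the manufacturer's protocol.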

[6] = tested on: Human immunodeficiency virus 1; test: Resistance index, ratio of EC50 for […] resistant HIV1 A17 harboring reverse transcriptase K103N/Y181C double mutant infected in human MT2 cells to EC50 for HIV1 3B infected in human MT2 cells; type: functional
In short: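 Fold change is EC50 against A17 (K103N/Y181C) divided by EC50 against IIIB. Both are from the MT-2 assay: 100 TCID50 virus, overnight exposure to compound, then compound-free medium, and day-4 p24 ELISA.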

[7] = Metabolic stability in human liver microsomes assessed as parent compound remaining at 1 uM incubated for 30 mins in presence of NADPH by LC-MS analysis; type: ADME; conditions: read-out: Stability
In short: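 Compound at 1 µM final with 0.1 mg/mL human liver microsomes, 5 mM MgCl2, 1.0 mM NADPH in 0.1 M potassium phosphate pH 7.4 at 37 °C. Parent measured by LC-MS/MS (MRM, ESI).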

[8] = Aqueous solubility in pH 7.4 phosphate buffer at 10 mg/ml after 4 hrs by UV-HPLC method; type: physicochemical; conditions: pH 7.4, 4 h
[9] = Aqueous solubility in 0.01 M Hcl at pH 2 at 10 mg/ml after 4 hrs by UV-HPLC method; type: physicochemical; conditions: buffer, pH 2, 4 h
[10] = Selectivity index, ratio of CC50 for human TZM-bl cells to EC50 for HIV1 3B infected in human MT2 cells; type: toxicity, cell-based
[11] = tested on: Human immunodeficiency virus 1; test: Antiviral activity against HIV1 3B infected in human MT2 cells measured on day 4 post infection by p24 ELISA method; type: functional, organism-based; conditions: Human immunodeficiency virus 1, 3B, MT2, 96 h
[12] = tested on: Human immunodeficiency virus 1; test: Antiviral activity against […] resistant HIV1 A17 harboring reverse transcriptase K103N/Y181C double mutant infected in human MT2 cells measured on day 4 post infection by p24 ELISA method; type: functional, organism-based; conditions: Human immunodeficiency virus 1, A17, MT2, 96 h
In short: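 MT-2 cells (10^4 per well) were infected with 100 TCID50 of IIIB or A17 in RPMI 1640 with 10% FBS, with or without graded compound concentrations, overnight. Medium was then replaced with compound-free medium. On day 4, supernatant was mixed with an equal volume of 5% Triton X-100 and p24 was quantified by ELISA. EC50 was calculated from percent inhibition of p24 production.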

[13] = tested on: Human immunodeficiency virus 1; test: Resistance index, ratio of EC50 for rilpivirine resistant HIV1 harboring reverse transcriptase K101E mutant infected in human TZM-bl cells to EC50 for HIV1 NL4-3 infected in human TZM-bl cells; type: functional
[14] = tested on: Human immunodeficiency virus 1; test: Antiviral activity against HIV1 NL4-3 harboring reverse transcriptase E138K mutant assessed as inhibition of viral infection in human TZM-bl cells measured after 1 day by luciferase reporter gene assay; type: functional, organism-based; conditions: Human immunodeficiency virus 1, NL4-3, TZM-bl, 24 h
In short: (§1)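 Single-round infection of TZM-bl cells with 800 TCID50 of NL4-3 or its RT-mutant variants, with compound at various concentrations. After 1 day, medium was replaced by Bright Glo reagent and luminescence was read.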

[15] = tested on: Human immunodeficiency virus 1; test: Antiviral activity against HIV1 NL4-3 harboring reverse transcriptase K101E mutant assessed as inhibition of viral infection in human TZM-bl cells measured after 1 day by luciferase reporter gene assay; type: functional, organism-based; conditions: Human immunodeficiency virus 1, NL4-3, TZM-bl, 24 h; in short: as §1
[16] = tested on: Human immunodeficiency virus 1; test: Resistance index, ratio of EC50 for HIV1 NL4-3 harboring reverse transcriptase K101E mutant infected in human TZM-bl cells to EC50 for HIV1 NL4-3 infected in human TZM-bl cells; type: functional
[17] = tested on: Human immunodeficiency virus 1; test: Resistance index, ratio of EC50 for multidrug resistant HIV1 harboring reverse transcriptase L74V/M41L/V106A/T215Y multimutant infected in human TZM-bl cells to EC50 for HIV1 NL4-3 infected in human TZM-bl cells; type: functional
[18] = tested on: Human immunodeficiency virus 1; test: Resistance index, ratio of EC50 for HIV1 NL4-3 harboring reverse transcriptase E138K mutant infected in human TZM-bl cells to EC50 for HIV1 NL4-3 infected in human TZM-bl cells; type: functional
[19] = tested on: Human immunodeficiency virus 1; test: Antiviral activity against multidrug resistant HIV1 harboring reverse transcriptase L74V/M41L/V106A/T215Y multimutant assessed as inhibition of viral infection in human TZM-bl cells measured after 1 day by luciferase reporter gene assay; type: functional, organism-based; conditions: Human immunodeficiency virus 1, TZM-bl, 24 h

SMILES	t1/2 (Liver microsome) [h]	EC50 [1] [nM]	logD at 24 h [2]	EC50 [3] [nM]	Ratio EC50 [4]	Ratio EC50 [6]	remaining at 0.5 h, 1 µM [7] [%]	CC50 [5] [nM]	solubility [8] [µg/mL]	solubility [9] [µg/mL]	Ratio CC50/EC50 [10]	EC50 [11] [nM]	other results
COCc1cc(N)c(Nc2ccc(C#N)cc2)cc1Oc1c(C)cc(CCC#N)cc1C	3.85	13.3	3.25	1.45	9.2	0.9	90.8						CC50 at 24 h [5]: > 200000 nM
CC(=O)OCc1cc(N)c(Nc2ccc(C#N)cc2)cc1Oc1c(C)cc(CCC#N)cc1C	0.17	39.1	2.84	3.3	12	3.4	3	44800					
Cc1cc(CCC#N)cc(C)c1Oc1cc(Nc2ccc(C#N)cc2)c(N)cc1C(=O)NC1CC1		22.1	2.61	2	11		63.2	121000	1.94 (≈ 4.17 µM)	141 (≈ 303 µM)	12630	9.58	
CCOCc1cc(N)c(Nc2ccc(C#N)cc2)cc1Oc1c(C)cc(CCC#N)cc1C		88.4		14.3	6.2	12		194000			51596	3.76	EC50 [12]: 46.6 nM
CNC(=O)c1cc(N)c(Nc2ccc(C#N)cc2)cc1Oc1c(Br)cc(CCC#N)cc1OC	2.32	12.5	3.16	5.58	2.2	14	75.7	52400	3.38 (≈ 6.5 µM)	25.8 (≈ 49.6 µM)	24952	2.1	EC50 [12]: 29.3 nM
Cc1cc(CCC#N)cc(C)c1Oc1cc(Nc2ccc(C#N)cc2)c(N)cc1C(=O)NC(C)C				72.6				184000			3857	47.7	
Cc1cc(CCC#N)cc(C)c1Oc1ccc(N)c(Nc2ccc(C#N)cc2)c1		113		16	7.1						> 17241	11.6	CC50 at 24 h [5]: > 200000 nM
Cc1cc(CCC#N)cc(C)c1Oc1cc(Nc2ccc(C#N)cc2)c(N)cc1COC(=O)C1CC1	0.195	23.3	2.51	1.63	14		4.18	42200	1.64 (≈ 3.41 µM)	1.24 (≈ 2.58 µM)	1818	23.2	
Cc1cc(CCC#N)cc(C)c1Oc1cc(Nc2ccc(C#N)cc2)c(N)cc1Cl		19.7		11.3	1.7	2.7		10400			6303	1.65	Ratio EC50 [13]: 3.3; EC50 [12]: 4.49 nM
Cc1cc(CCC#N)cc(C)c1Oc1cc(Nc2ccc(C#N)cc2)c(N)cc1C(=O)N(C)C	1.65	11.7	2.86	6.16	1.9	45	72.2	38200	1.08 (≈ 2.38 µM)	65.1 (≈ 144 µM)	24025	1.59	EC50 [12]: 72.2 nM
COC(=O)c1cc(N)c(Nc2ccc(C#N)cc2)cc1Oc1c(Br)cc(CCC#N)cc1OC	2.32	9.98	2.85	5.19	1.9		81.5	10100	0.2 (≈ 0.384 µM)	1.73 (≈ 3.32 µM)	> 82787	< 0.122	
COC(=O)c1cc(N)c(Nc2ccc(C#N)cc2)cc1Oc1c(OC)cc(CCC#N)cc1OC				102				128000			389	329	
CCNC(=O)c1cc(N)c(Nc2ccc(C#N)cc2)cc1Oc1c(C)cc(CCC#N)cc1C	2.88	8.59	3.63	4.63	1.9		85.2	105000	1.08 (≈ 2.38 µM)	69.4 (≈ 153 µM)	6140	17.1	Ratio EC50 [13]: 4
COc1cc(/C=C/C#N)cc(Br)c1Oc1ccc(N)c(Nc2ccc(C#N)cc2)n1				3.25									EC50 [14]: 3.5 nM; EC50 [15]: 3.5 nM; Ratio EC50 [16]: 1.1; Ratio EC50 [17]: 1.1; Ratio EC50 [18]: 1.1; EC50 [19]: 3.5 nM
Cc1cc(CCC#N)cc(C)c1Oc1cc(Nc2ccc(C#N)cc2)c(N)cc1Br	0.833	65.2	> 5	3.26			58.3	84800	0.12 (≈ 0.26 µM)	0.25 (≈ 0.542 µM)		0.49	EC50 [12]: 13.9 nM
Cc1cc(CCC#N)cc(C)c1Oc1cc(Nc2ccc(C#N)cc2)c(N)cc1CN1CCN(C)CC1				115									
CNC(=O)OCc1cc(N)c(Nc2ccc(C#N)cc2)cc1Oc1c(C)cc(CCC#N)cc1C		93.8		16	5.8			46800			5625	8.32	
CNC(=O)c1cc(N)c(Nc2ccc(C#N)cc2)cc1Oc1c(OC)cc(CCC#N)cc1OC				178				42600			311	137	
Cc1cc(CCC#N)cc(C)c1Oc1cc(Nc2ccc(C#N)cc2)c(N)cc1CNC1CC1	1.65	25.7	3.69	0.53	48		78.4	25500	13.6 (≈ 30.1 µM)	276 (≈ 611 µM)	4080	6.25	
Cc1cc(CCC#N)cc(C)c1Oc1cc(Nc2ccc(C#N)cc2)c(N)cc1CN(C)C	3.85	23.4	2.52	2.73	8.6	1.1	93.3	23800	23.4 (≈ 53.2 µM)	260 (≈ 591 µM)	11019	2.16	EC50 [12]: 2.46 nM
Cc1cc(/C=C/C#N)cc(C)c1Nc1ccnc(Nc2ccc(C#N)cc2)n1 [RILPIVIRINE]	1.93		> 5				80.2						CC50 at 24 h [5]: > 30000 nM
